Laboratory results published in ChEMBL document CHEMBL1158383, “Synthesis and blood glucose lowering effect of novel pyridazinone substituted benzenesulfonylurea derivatives” (2009).

Experiments:
Rattus norvegicus [1] = experiment: Antidiabetic activity in normal Wistar albino rat assessed as inhibition of rise of blood glucose level at 20 mg/kg, po administered 15 mins prior to glucose challenge measured after 90 mins of glucose loading by glucose oxidase-peroxidase colorimetric method; type: functional
Summary of the method: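 Wistar albino rats of either sex (160–200 g), fasted overnight, in groups of six. Dosed p.o. at 10 ml/kg, suspended in 1% CMC in distilled water; vehicle controls. Glucose 2 g/kg p.o. given 15 min after dosing. Retro-orbital blood taken just before and 90 min after glucose; glucose read by GOD-POD quinoneimine at 505 nm. Percent reduction taken against the control rise, set as 100%.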

Rattus norvegicus [2] = experiment: Antidiabetic activity in streptozotocin-induced NIDDM Wistar albino rat model assessed as inhibition of rise of blood glucose level at 20 mg/kg, po administered 15 mins prior to glucose challenge measured after 90 mins of glucose loading by glucose oxidase-peroxidase colorimetric method; type: functional
Summary of the method: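 n2-STZ model: STZ 100 mg/kg in fresh 0.1 M citrate pH 4.5 given i.p. to 2-day-old pups (6–8 g), weaned for 4 weeks. Diabetic rats had fasting glucose >140 mg/dl and >200 mg/dl 2 h after oral glucose. Overnight-fasted groups of six got a 1% CMC suspension p.o. 15 min before glucose 2 g/kg p.o. GOD-POD at 505 nm before and at 90 min; reduction set against the control rise.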

Row | Structure (SMILES) | inhibition in vivo at 20 mg/kg (Rattus norvegicus [1]) | inhibition in vivo at 20 mg/kg (Rattus norvegicus [2])
1 | Cc1ccc(-c2ccc(=O)n(-c3ccc(S(=O)(=O)NC(=O)NC4CCCCC4)cc3)n2)cc1 | 79.9% | 110%
2 | CCCCNC(=O)NS(=O)(=O)c1ccc(-n2nc(-c3ccc(OC)cc3)ccc2=O)cc1 | 43.7% | 25.6%
3 | CCCNC(=O)NS(=O)(=O)c1ccc(-n2nc(-c3ccccc3)ccc2=O)cc1 | 77.2% | 125%
4 | O=C(NC1CCCCC1)NS(=O)(=O)c1ccc(-n2nc(-c3ccccc3)ccc2=O)cc1 | 52.1% | 86.2%
5 | Cc1ccc(S(=O)(=O)NC(=O)NN2CC3CCCC3C2)cc1 (stereo not drawn) [GLICLAZIDE] | 135% | 107%
6 | CCCNC(=O)NS(=O)(=O)c1ccc(-n2nc(-c3ccc(C)cc3)ccc2=O)cc1 | 80.5% | 109%
7 | CCCNC(=O)NS(=O)(=O)c1ccc(-n2nc(-c3ccc(Cl)cc3)ccc2=O)cc1 | 74.3% | 122%
8 | CCCCNC(=O)NS(=O)(=O)c1ccc(-n2nc(-c3ccc(Cl)cc3)ccc2=O)cc1 | 66% | 100%
9 | CCCCNC(=O)NS(=O)(=O)c1ccc(-n2nc(-c3ccccc3)ccc2=O)cc1 | 67.4% | 111%
10 | CCCCNC(=O)NS(=O)(=O)c1ccc(-n2nc(-c3ccc(C)cc3)ccc2=O)cc1 | 86.6% | 109%
11 | O=C(NC1CCCCC1)NS(=O)(=O)c1ccc(-n2nc(-c3ccc(Cl)cc3)ccc2=O)cc1 | 59% | 114%
12 | Cc1ccc(-c2ccc(=O)n(-c3ccc(S(=O)(=O)NC(=O)NCc4ccccc4)cc3)n2)cc1 | 64.9% | 119%
13 | O=C(NCc1ccccc1)NS(=O)(=O)c1ccc(-n2nc(-c3ccc(Cl)cc3)ccc2=O)cc1 | 61.6% | 111%
14 | Cc1cc(-c2ccc(=O)n(-c3ccc(S(=O)(=O)NC(=O)NC4CCCCC4)cc3)n2)ccc1Cl | 62.1% | 55.2%
